Measurements taken from ChEMBL document CHEMBL3745671, “Discovery of N-[5-(6-Chloro-3-cyano-1-methyl-1H-indol-2-yl)-pyridin-3-ylmethyl]-ethanesulfonamide, a Cortisol-Sparing CYP11B2 Inhibitor that Lowers Aldosterone in Human Subjects” (J Med Chem, 2015).
The source made the active and inactive calls. No cut-off for these calls is given here.

Tests used:
[1] = Half life in human liver microsomes after 30 mins by LC/MS/MS analysis; format: ADME
[2] = Clearance in continuous angiotensin-2 infusion Sprague-Dawley rat model at 3 mg/kg, po and 1 mg/kg, iv; format: ADME, organism-based; details: in vivo
[3] = Half life in continuous angiotensin 2 infusion Sprague-Dawley rat model at 3 mg/kg, po and 1 mg/kg, iv; format: ADME, organism-based; details: in vivo
Cynomolgus monkey [4] = test: Decrease in ACTH-stimulated plasma aldosterone level in po dosed chair-trained chronically cannulated cynomolgus monkey model compound administered followed by ACTH challenge for 3 hrs measured after 24 hrs by LC/MS/MS analysis; format: functional, organism-based; details: Macaca fascicularis
Procedure, shortened: (§1)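 Conscious chair-trained, chronically cannulated male cynomolgus monkeys; vascular access port via Huber needle. Baseline blood (heparin) before dosing; methylcellulose suspension po at 0.03, 0.1, 0.3 or 3 mg/kg (n=3/dose) or vehicle (n=6, same animals). ACTH(1–24) 3000 ng/kg iv 3 h post-dose; sampling 0.125–1 h post-ACTH, up to 8 h, and 23.5 and 24 h. Aldosterone and cortisol by RIA; drug by LC/MS/MS (LLOQ 0.26 nmol/L, lower values set to zero).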

Cynomolgus monkey [5] = test: Decrease in plasma cortisol level in chair-trained chronically cannulated cynomolgus monkey model measured after 24 hrs […]; format: functional, organism-based; details: Macaca fascicularis; procedure, shortened: as §1
Cynomolgus monkey [6] = test: Decrease in ACTH-stimulated plasma cortisol level of chair-trained chronically cannulated cynomolgus monkey model at 0.03 to 3 mg/kg, po compound administered followed by ACTH challenge for 24 hrs by LC/MS/MS analysis; format: functional, organism-based; details: Macaca fascicularis; procedure, shortened: as §1
[7] = Tmax in healthy human at 100 mg/kg, po bid; format: ADME, organism-based; details: in vivo
Procedure, shortened: (§2)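 Double-blind, randomized, placebo-controlled study in healthy male and female volunteers aged 18-63 on a restricted sodium/potassium diet. Oral bid doses of 30, 60, 100 or 200 mg, drug:placebo 5:2. N per dose 10–17. AUCtau, Cmax and median Tmax reported; dose-normalized values are AUCtau/dose and Cmax/dose.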

[8] = Cmax in healthy human at 60 mg/kg, po bid; format: ADME, organism-based; design: dose 60 mg/kg, route oral; details: in vivo; procedure, shortened: as §2
[9] = Cmax in healthy human at 100 mg/kg, po bid; format: ADME, organism-based; design: dose 100 mg/kg, route oral; details: in vivo; procedure, shortened: as §2
Homo sapiens [10] = test: Dose normalized AUCtau in healthy human at 100 mg/kg, po bid; format: ADME, organism-based; details: in vivo; procedure, shortened: as §2
Homo sapiens [11] = test: Toxicity in human assessed as decrease in urinary cortisol level at 30 to 200 mg/kg, po bid measured over 24 hrs; format: organism-based, Urine; details: in vivo, in the assay text read “30 to 200 mg” for “30 to 200 mg/kg”
Procedure, shortened: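 Healthy male and female volunteers, 18-63 years, restricted sodium/potassium diet; double-blind randomized placebo-controlled, oral 30, 60, 100 or 200 mg bid (drug:placebo 5:2).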

Cynomolgus monkey [12] = test: Decrease in ACTH-stimulated plasma aldosterone level in chair-trained chronically cannulated cynomolgus monkey model at 3 mg/kg, po compound administered followed by ACTH challenge for 3 hrs measured by radioimmunoassay; design: scale not given: the % may be the effect or the level left

half-life [1]: 1.28 h
clearance [2]: 18 mL/min/kg
half-life [3]: 1.1 h
EC50 (Cynomolgus monkey [4]): 8.5 nM
Tmax [7]: 4 h
Cmax [8]: 173 ng/mL
Cmax [9]: 173 ng/mL
AUC/dose (Homo sapiens [10]): 12.7 ng·h/mL/mg
SMILES: CCS(=O)(=O)NCc1cncc(-c2c(C#N)c3ccc(Cl)cc3n2C)c1
Activity (Cynomolgus monkey [4]): Dose-dependent effect
ED50 (Cynomolgus monkey [4]; po): 0.061 mg/kg
Activity (Cynomolgus monkey [5]): inactive
Activity (Cynomolgus monkey [6]): inactive
Activity (Homo sapiens [11]): Non-toxic
Activity (Cynomolgus monkey [12]): 95%
